Experimental data published in ChEMBL document CHEMBL5500386, “Design, synthesis and bioactivity evaluation of 4-hydroxycoumarin derivatives as potential anti-inflammatory agents against acute lung injury and colitis” (Eur J Med Chem, 2024).
Activity calls are given as the source filed them. The calls are words filed in the database; no cut-off is given here.

How the values were obtained:
J774.A1 = assay: Antiinflammatory activity in LPS-induced mouse J774.A1 cells assessed as reduction in IL-6 mRNA transcription pretreated for 2 hrs followed by LPS stimulation and measured after 6 hrs by RT-qPCR analysis; assay type: functional, cell-based; conditions: dose 2.5-10 µM
How it was run: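 J774A.1 or THP-1 cells pretreated with compound for 2 h, then LPS 0.5 μg/mL for 6 h, in triplicate. Total RNA extracted and reverse-transcribed. IL-6 quantified by RT-qPCR over 40 cycles and normalised to β-actin.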

[1] = Acute toxicity in male ICR mouse assessed as fatality at 500 to 1000 mg/kg, po administered daily for 10 days and measured daily; assay type: organism-based; conditions: in vivo, 240 h, dose 500-1000 mg/kg, time 10 day
How it was run: (§1)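 Male ICR mice (8 weeks, 30 g ± 2 g), acclimatised 1 week, randomised into 1000 mg/kg, 500 mg/kg and untreated control groups (n = 24 total). Dosed by daily gavage, compound dissolved in 0.5 % DMSO then added to normal saline. Body weight and behaviour recorded daily. Euthanised after 10 days; heart, liver, spleen, lung and kidney examined by H&E staining.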

Mus musculus [2] = assay: Protection against LPS-induced C57BL/6 mouse model of acute lung injury assessed as reduction in protein level in BALF at 20 mg/kg, po administered 3 times for every 12 hrs followed by LPS stimulation at 5 mg/kg and measured after 6 hrs; assay type: functional, organism-based; conditions: time 30.0 hrs
How it was run: (§2)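 C57BL/6 mice, 6 per group. Gavaged at 20 mg/kg three times at 12 h intervals; controls received saline, and dexamethasone 20 mg/kg served as reference. After the last dose, LPS 5 mg/kg given intratracheally. At 6 h, blood collected for serum IL-6 by ELISA. Left lung lavaged with 3 × 200 μL saline, and BALF assayed for IL-6, total protein and neutrophil count. Mean ± SEM, n = 6.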

Mus musculus [3] = assay: Protection against LPS-induced C57BL/6 mouse model of acute lung injury assessed as reduction in immune markers in lungs at 20 mg/kg, po administered 3 times for every 12 hrs followed by LPS stimulation at 5 mg/kg and measured after 6 hrs by H and E staining based analysis; assay type: functional, organism-based; conditions: time 30.0 hrs
How it was run: (§3)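 LPS-induced ALI in C57BL/6 mice: 20 mg/kg orally three times at 12 h intervals, then intratracheal LPS 5 mg/kg, killed at 6 h. Lungs paraffin-embedded, cut into 5 μm sections and H&E stained. Viewed at ×20.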

[4] = Acute toxicity in male ICR mouse assessed as histopathological changes in spleen at 500 to 1000 mg/kg, po administered daily for 10 days by H and E staining based analysis; assay type: organism-based; conditions: in vivo, 240 h, dose 500-1000 mg/kg, time 10 day; how it was run: as §1
[5] = Acute toxicity in male ICR mouse assessed as histopathological changes in kidney at 500 to 1000 mg/kg, po administered daily for 10 days by H and E staining based analysis; assay type: organism-based; conditions: in vivo, 240 h, dose 500-1000 mg/kg, time 10 day; how it was run: as §1
[6] = system: TGF-beta-activated kinase 1 (MAP3K7); assay: Inhibition of TAK1 (unknown origin) at 10 uM relative to control; conditions: Homo sapiens
Mus musculus [7] = assay: Antiinflammatory activity in DSS-induced male C57BL/6 mouse model of inflammatory bowel disease assessed as increase in colon length at 20 mg/kg, IG administered with compound and DSS for 7 days followed by DSS replacement with distilled water for 3 days; assay type: functional, organism-based; conditions: time 10.0 day
THP-1 = assay: Antiinflammatory activity in LPS-induced human THP-1 cells assessed as inhibition of IL-6 production pretreated for 30 mins followed by LPS stimulation and measured after 24 hrs by ELISA; assay type: functional, cell-based
How it was run: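 Cells pretreated 30 min with a gradient of concentrations (2.5–10 μM range) or DMSO, then given LPS 0.5 μg/mL for 24 h. IL-6 in medium measured by ELISA and normalised to living cell number by MTT. Expressed as % of the LPS group, mean ± SEM of triplicates. IC50 taken from the concentration-response.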

Mus musculus [8] = assay: Protection against LPS-induced C57BL/6 mouse model of acute lung injury assessed as reduction in number of neutrophils in BALF at 20 mg/kg, po administered 3 times for every 12 hrs followed by LPS stimulation at 5 mg/kg and measured after 6 hrs; assay type: functional, organism-based; conditions: time 30.0 hrs; how it was run: as §2
Mus musculus [9] = assay: Protection against LPS-induced C57BL/6 mouse model of acute lung injury assessed as reduction in interstitial edema in lungs at 20 mg/kg, po administered 3 times for every 12 hrs followed by LPS stimulation at 5 mg/kg and measured after 6 hrs by immunohistochemical staining based analysis; assay type: functional, organism-based; conditions: time 30.0 hrs
How it was run: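 LPS-induced ALI in C57BL/6 mice: 20 mg/kg orally three times at 12 h intervals, then intratracheal LPS 5 mg/kg, lungs taken at 6 h. F4/80 IHC: xylene deparaffinisation, citrate pH 6 retrieval for 25 min, primary antibody at 4 °C for 12 h, secondary 1:2000, DAB and hematoxylin. Viewed at ×20.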

Mus musculus [10] = assay: Antiinflammatory activity in DSS-induced male C57BL/6 mouse model of inflammatory bowel disease assessed as increase in body weight at 20 mg/kg, IG administered with compound and DSS for 7 days followed by DSS replacement with distilled water for 3 days; assay type: functional, organism-based; conditions: time 10.0 day
[11] = AUC (0 to infinity) in male Sprague-Dawley rat at 1 mg/kg, iv measured upto 24 hrs by triple quadrupole mass spectrometric analysis; assay type: ADME, organism-based; conditions: in vivo
How it was run: (§4)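 Male SD rats (8 weeks, 200 g ± 20 g), n = 3 per route. Oral: 10 mg/kg by gavage in 0.05 % DMSO/normal saline, tail-vein blood at 13 times from 10 min to 24 h. IV: 1 mg/kg tail vein in 5 % DMSO/30 % PEG400/65 % saline, 14 samples from 5 min to 24 h. Heparinised plasma precipitated with acetonitrile containing internal standard. Non-compartmental analysis on mean concentrations.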

[12] = molecular target: Interleukin-1 receptor-associated kinase 1 (Homo sapiens) (UniProt P51617); assay: Inhibition of IRAK1 (unknown origin) at 10 uM relative to control
Mus musculus [13] = assay: Protection against LPS-induced C57BL/6 mouse model of acute lung injury assessed as reduction in interstitial edema in lungs at 20 mg/kg, po administered 3 times for every 12 hrs followed by LPS stimulation at 5 mg/kg and measured after 6 hrs by H and E staining based analysis; assay type: functional, organism-based; conditions: time 30.0 hrs; how it was run: as §3
[14] = Acute toxicity in male ICR mouse assessed as reduction in body weight at 500 to 1000 mg/kg, po administered daily for 10 days and measured daily for 2 to 10 days; assay type: organism-based; conditions: in vivo, 240 h, dose 500-1000 mg/kg, time 10 day; how it was run: as §1
[15] = AUC (0 to infinity) in male Sprague-Dawley rat at 10 mg/kg, po measured upto 24 hrs by triple quadrupole mass spectrometric analysis; assay type: ADME, organism-based; conditions: in vivo; how it was run: as §4
[16] = Cmax in male Sprague-Dawley rat at 1 mg/kg, iv measured upto 24 hrs by triple quadrupole mass spectrometric analysis; assay type: ADME, organism-based; conditions: in vivo; how it was run: as §4
Mus musculus [17] = assay: Protection against LPS-induced C57BL/6 mouse model of acute lung injury assessed as reduction in destruction of the alveolar cell structure at 20 mg/kg, po administered 3 times for every 12 hrs followed by LPS stimulation at 5 mg/kg and measured after 6 hrs by H and E staining based analysis; assay type: functional, organism-based; conditions: time 30.0 hrs; how it was run: as §3
Mus musculus [18] = assay: Antiinflammatory activity in DSS-induced male C57BL/6 mouse model of inflammatory bowel disease assessed as decrease in disease index at 20 mg/kg, IG administered with compound and DSS for 7 days followed by DSS replacement with distilled water for 3 days; assay type: functional, organism-based; conditions: time 10.0 day

Interleukin-1 receptor-associated kinase 1 (Homo sapiens), sequence (P51617 whole entry, looked up): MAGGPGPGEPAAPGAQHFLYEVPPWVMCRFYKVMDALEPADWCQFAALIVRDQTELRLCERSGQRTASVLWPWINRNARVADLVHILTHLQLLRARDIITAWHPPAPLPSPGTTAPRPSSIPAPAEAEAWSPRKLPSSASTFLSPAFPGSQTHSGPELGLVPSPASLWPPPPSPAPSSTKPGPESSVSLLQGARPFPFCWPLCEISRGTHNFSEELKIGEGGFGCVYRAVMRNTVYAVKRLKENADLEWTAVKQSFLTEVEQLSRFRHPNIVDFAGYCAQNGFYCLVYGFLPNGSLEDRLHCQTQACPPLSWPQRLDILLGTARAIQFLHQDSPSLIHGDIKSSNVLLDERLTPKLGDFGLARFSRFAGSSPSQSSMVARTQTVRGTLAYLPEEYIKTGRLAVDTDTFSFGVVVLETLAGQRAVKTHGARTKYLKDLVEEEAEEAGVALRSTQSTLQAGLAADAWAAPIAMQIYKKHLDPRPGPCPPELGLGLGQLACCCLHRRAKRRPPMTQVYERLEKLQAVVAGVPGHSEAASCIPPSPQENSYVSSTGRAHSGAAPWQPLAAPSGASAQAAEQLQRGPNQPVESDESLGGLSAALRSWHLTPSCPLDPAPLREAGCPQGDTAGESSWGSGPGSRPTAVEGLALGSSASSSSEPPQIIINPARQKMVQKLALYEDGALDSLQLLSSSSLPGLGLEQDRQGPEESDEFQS

**Q.** With `CC(=O)N1CCN(CCOc2cc(=O)oc3ccccc23)CC1` as the compound, how does the Activity (J774.A1) read?
**A.** Dose-Dependent Effect

**Q.** What about the Activity [1] of the same compound?
**A.** Non-Toxic

**Q.** And the Activity (Mus musculus [2])?
**A.** Active

**Q.** What about the Activity (Mus musculus [3]) of the same compound?
**A.** Active

**Q.** What about the Activity [4] of the same compound?
**A.** Non-Toxic

**Q.** What about the Activity [5] of the same compound?
**A.** Non-Toxic

**Q.** And the inhibition [6]?
**A.** 1.05%

**Q.** And the Activity (Mus musculus [7])?
**A.** Active

**Q.** What about the IC50 (THP-1) of the same compound?
**A.** 6.51 µM

**Q.** What about the Activity (THP-1; time 24.5 hrs) of the same compound?
**A.** Dose-Dependent Effect

**Q.** And the Activity (Mus musculus [8])?
**A.** Active

**Q.** And the Activity (Mus musculus [9])?
**A.** Active

**Q.** And the Activity (Mus musculus [10])?
**A.** Active

**Q.** What about the AUC(0-inf) [11] of the same compound?
**A.** 1020 ng·h/mL

**Q.** What about the inhibition [12] of the same compound?
**A.** 48.1%

**Q.** And the Activity (Mus musculus [13])?
**A.** Active

**Q.** What about the Activity [14] of the same compound?
**A.** Non-Toxic

**Q.** And the AUC(0-inf) [15]?
**A.** 3260 ng·h/mL

**Q.** What about the Cmax [16] of the same compound?
**A.** 2030 ng/mL

**Q.** What about the Activity (Mus musculus [17]) of the same compound?
**A.** Active

**Q.** What about the Activity (Mus musculus [18]) of the same compound?
**A.** Active
